ChEMBL document CHEMBL5247575 (J Med Chem, 2018)
Values after ≈ are worked out from the molar mass of the structure shown.

Experiments:
Acinetobacter baumannii [1] = assay: Antibacterial activity against Acinetobacter baumannii PR476 producing OXA-24/40 by broth microdilution method; format: functional
Acinetobacter baumannii [2] = assay: Antibacterial activity against Acinetobacter baumannii NCTC 13301 producing OXA-23/51 infected in sc dosed Swiss albino mouse administered 1 hr post infection and measured upto 7 days; format: functional; conditions: for ED90 / ED50: NCTC 13301, 168 h, time <= 7 day; for ED50: read-out: PD50
Summary of the method: (§1)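 Peritonitis model: male and female Swiss albino mice infected intraperitoneally with 3.5×10^5 to 3×10^6 CFU/mouse in 5% hog gastric mucin (lethal to untreated mice within 24 h). […] Survival followed 7 days; PD50/PD90 by probit analysis.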

Acinetobacter baumannii [3] = assay: Antibacterial activity against Acinetobacter baumannii SL46 producing OXA-23/51 infected in sc dosed Swiss albino mouse administered 1 hr post infection and measured upto 7 days; format: functional; conditions: SL46, 168 h, time <= 7 day; summary of the method: as §1
Acinetobacter baumannii [4] = assay: Antibacterial activity against Acinetobacter baumannii SL04 producing OXA-23/51 infected in Swiss mouse model of neutropenic lung infection assessed as reduction in log10CFU at 50 mg/kg
Acinetobacter baumannii [5] = assay: Antibacterial activity against Acinetobacter baumannii NCTC 13303 producing OXA-26/51 infected in sc dosed Swiss albino mouse administered 1 hr post infection and measured upto 7 days; format: functional; conditions: NCTC 13303, 168 h, time <= 7 day; summary of the method: as §1
Acinetobacter baumannii [6] = assay: Antibacterial activity against Acinetobacter baumannii SL04 producing OXA-23/51 infected in Swiss mouse model of neutropenic lung infection
Escherichia coli = assay: Antibacterial activity against Escherichia coli DH10B transfected with pBC SK (-) OXA-48 by broth microdilution method; format: functional
Klebsiella pneumoniae [7] = assay: Antibacterial activity against Klebsiella pneumoniae 660/1568 producing KPC-3 by broth microdilution method; format: functional
Klebsiella pneumoniae [8] = assay: Antibacterial activity against Klebsiella pneumoniae 977/1916 producing KPC-3 by broth microdilution method; format: functional
Acinetobacter baumannii [9] = assay: Antibacterial activity against ADC deleted Acinetobacter baumannii transfected with pWH1266 producing OXA-24/40 by broth microdilution method; format: functional
Acinetobacter baumannii [10] = assay: Antibacterial activity against Acinetobacter baumannii SL46 producing OXA-23/51 infected in sc dosed Swiss albino mouse administered 1 hr post infection and measured upto 7 days; conditions: SL46, 168 h
Acinetobacter baumannii [11] = assay: Antibacterial activity against Acinetobacter baumannii NCTC 13303 producing OXA-26/51 infected in sc dosed Swiss albino mouse administered 1 hr post infection and measured upto 7 days; conditions: NCTC 13303, 168 h; for ED50: read-out: PD50

CO/N=C(\C(=O)N[C@@H]1C(=O)N2C(C(=O)[O-])=C(C[N+]3(C)CCCC3)CS[C@H]12)c1csc(N)n1
MIC (Acinetobacter baumannii [1]): 1 µg/mL (≈ 2.08 µM) | ED90 (Acinetobacter baumannii [2]): > 100 mg/kg | ED50 (Acinetobacter baumannii [2]): > 100 mg/kg | ED90 (Acinetobacter baumannii [3]): 50 mg/kg | ED50 (Acinetobacter baumannii [3]; read-out: PD50): 50 mg/kg | Activity (Acinetobacter baumannii [4]): 0.98 log10CFU | ED90 (Acinetobacter baumannii [5]): 50 mg/kg | ED50 (Acinetobacter baumannii [5]; read-out: PD50): 50 mg/kg

C[C@@H](O)[C@H]1C(=O)N2C(C(=O)O)=C(SCCNC=N)C[C@H]12 [IMIPENEM ANHYDROUS]
MIC (Acinetobacter baumannii [6]): 64 µg/mL (≈ 214 µM)

C[C@@H](O)[C@H]1C(=O)N2C(C(=O)O)=C(S[C@@H]3CN[C@H](C(=O)N(C)C)C3)[C@H](C)[C@H]12 [MEROPENEM]
MIC (Escherichia coli): 8 µg/mL (≈ 20.9 µM) | MIC (Acinetobacter baumannii [1]): 0.25 µg/mL (≈ 0.652 µM) | MIC (Klebsiella pneumoniae [7]): 2 µg/mL (≈ 5.22 µM) | MIC (Acinetobacter baumannii [6]): 64 µg/mL (≈ 167 µM) | MIC (Klebsiella pneumoniae [8]): 1 µg/mL (≈ 2.61 µM) | ED90 (Acinetobacter baumannii [2]): 25 mg/kg | ED50 (Acinetobacter baumannii [2]): 25 mg/kg | MIC (Acinetobacter baumannii [9]): > 16 µg/mL | ED90 (Acinetobacter baumannii [10]): 50 mg/kg | ED50 (Acinetobacter baumannii [10]; read-out: PD50): 50 mg/kg | ED90 (Acinetobacter baumannii [11]): 50 mg/kg | ED50 (Acinetobacter baumannii [11]): 50 mg/kg

CN(C)c1cc(NC(=O)CNC(C)(C)C)c(O)c2c1C[C@H]1C[C@H]3[C@H](N(C)C)C(O)=C(C(N)=O)C(=O)[C@@]3(O)C(O)=C1C2=O [TIGECYCLINE]
MIC (Acinetobacter baumannii [6]): 4 µg/mL (≈ 6.83 µM) | ED90 (Acinetobacter baumannii [2]): > 6.25 mg/kg | ED50 (Acinetobacter baumannii [2]): > 6.25 mg/kg | ED90 (Acinetobacter baumannii [11]): > 6.25 mg/kg | ED50 (Acinetobacter baumannii [11]): > 6.25 mg/kg

COLISTIN
PD50 (Acinetobacter baumannii [2]; time <= 7.0 day): 16.6 mg/kg
